Test results from PMC8649514 (Journal of the American Heart Association: Cardiovascular …, 2021).
Bridges are numbered along the chain shown (N, C = ends). Where no end group is shown, it is not given here.

Columns and labels:
[1] = system: ventricular lysates of β2‐AR transgenic mouse hearts; experiment: Quantification of peptide accumulation in mouse heart lysates; assay type: in vivo; conditions: sulfo‐Cy5.5 cyclic peptide iv 0.5 mg/kg, 4 h, β2‐AR Tg mice; n=4 per group
[2] = system: heart and organs of β2‐AR transgenic mice; experiment: Cardiac tracer uptake in whole organs by ex vivo NIR fluorescence imaging; set-up: species or system mouse; conditions: iv 0.5 mg/kg, 4 h, whole-organ Odyssey scan; P=0.057–0.1; n=4 per group
[3] = system: collagen IV; experiment: Coimmunostaining of collagen IV and T peptide in human cardiac tissue; conditions: ex vivo costaining, IHD patient heart section, confocal microscopy
How it was run: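 Fresh-frozen IHD and nonfibrotic donor human heart cryosections (10 or 5 µm) were PBS-washed, blocked in 10% normal goat serum for 2 h at room temperature, and incubated 72 h at 4 °C with sulfo-Cy5.5 T peptide (0.0375 µg/mL in PBS). Collagen IV was stained with primary antibody (10 µg/mL, overnight, 4 °C) and Alexa Fluor 488 anti-rabbit secondary (2 µg/mL). Nuclei were stained with Hoechst (5 µg/mL), and images were taken by confocal microscopy at ×20.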

Row | Substance | amount of peptide per gram tissue, left vs right transgenic ventricle [1] | peptide accumulation in kidneys and lungs, fibrotic vs nontransgenic mice [2] | overlap with collagen IV in human cardiac tissue [3]
1 | GKWHCTTKFPHHYCLYG (disulfide 5-14 (inferred)) [cyclic peptide] | twice | near‐significant enhancement | –
2 | TLTYTWS [T peptide] | – | – | high degree of overlap
